Test results published in ChEMBL document CHEMBL3232844, “Synthesis and structure activity relationships of schweinfurthin indoles” (2014).

Experiments:
Assay type in all cases: functional
PC-3 = test: Cytotoxicity against human PC3 cells
Summary of the method: (§1)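 Tested in a 60-cell-line human tumor panel screen; the read-out is growth inhibition, reported as GI50 for each cell line.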

T47D = test: Cytotoxicity against human T47D cells
Summary of the method: (§2)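 Cell line run as part of the 60-cell-line screening panel; growth inhibition was reported as a GI50 for each line.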

HCT-116 = test: Cytotoxicity against human HCT116 cells; summary of the method: as §1
NCI-H322M = test: Cytotoxicity against human NCI-H322M cells; summary of the method: as §1
MCF7 = test: Cytotoxicity against human MCF7 cells; summary of the method: as §1
NCI-H460 = test: Cytotoxicity against human NCI-H460 cells; summary of the method: as §1
MDA-MB-468 = test: Cytotoxicity against human MDA-MB-468 cells; summary of the method: as §1
[1] = Cytotoxicity against human OVCAR5 cells; summary of the method: as §1
NCI-H23 = test: Cytotoxicity against human NCI-H23 cells; summary of the method: as §1
HOP-62 = test: Cytotoxicity against human HOP62 cells; summary of the method: as §1
SNB-75 = test: Cytotoxicity against human SNB75 cells; summary of the method: as §2
A549 = test: Cytotoxicity against human A549 cells; summary of the method: as §1
SK-OV-3 = test: Cytotoxicity against human SKOV3 cells; summary of the method: as §1
DU-145 = test: Cytotoxicity against human DU145 cells; summary of the method: as §1
MDA-MB-231 = test: Cytotoxicity against human MDA-MB-231 cells; summary of the method: as §1
LOX IMVI = test: Cytotoxicity against human LOXIMVI cells; summary of the method: as §1
COLO 205 = test: Cytotoxicity against human COLO205 cells; summary of the method: as §1
IGROV-1 = test: Cytotoxicity against human IGROV1 cells; summary of the method: as §1
M14 = test: Cytotoxicity against human M14 cells; summary of the method: as §1
K562 = test: Cytotoxicity against human K562 cells; summary of the method: as §1
CCRF-CEM = test: Cytotoxicity against human CCRF-CEM cells
SF-539 = test: Cytotoxicity against human SF539 cells; summary of the method: as §1
[2] = Cytotoxicity against human OVCAR8 cells; summary of the method: as §1
[3] = Cytotoxicity against human OVCAR4 cells; summary of the method: as §1
[4] = Cytotoxicity against human UACC62 cells; summary of the method: as §2
786-0 = test: Cytotoxicity against human 786-0 cells; summary of the method: as §1
HL-60(TB) = test: Cytotoxicity against human HL-60(TB) cells
Summary of the method: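 Tested within the NCI 60-cell-line screen, with GI50 as the read-out. Values are the average of two independent experiments. The lowest concentration tested was 10 nM.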

NCI-H226 = test: Cytotoxicity against human NCI-H226 cells; summary of the method: as §1
SNB-19 = test: Cytotoxicity against human SNB19 cells; summary of the method: as §1
MDA-MB-435 = test: Cytotoxicity against human MDA-MB-435 cells; summary of the method: as §1
[5] = Cytotoxicity against human UO31 cells; summary of the method: as §2
SF-268 = test: Cytotoxicity against human SF268 cells; summary of the method: as §1
[6] = Cytotoxicity against human HCT15 cells; summary of the method: as §1
SK-MEL-5 = test: Cytotoxicity against human SK-MEL-5 cells; summary of the method: as §1
MOLT-4 = test: Cytotoxicity against human MOLT4 cells; summary of the method: as §1
BT-549 = test: Cytotoxicity against human BT549 cells; summary of the method: as §1
HCC 2998 = test: Cytotoxicity against human HCC2998 cells; summary of the method: as §1
KM12 = test: Cytotoxicity against human KM12 cells; summary of the method: as §1
ACHN = test: Cytotoxicity against human ACHN cells; summary of the method: as §1
SK-MEL-2 = test: Cytotoxicity against human SK-MEL-2 cells; summary of the method: as §1
A498 = test: Cytotoxicity against human A498 cells; summary of the method: as §1
CAKI-1 = test: Cytotoxicity against human Caki1 cells; summary of the method: as §1
[7] = Cytotoxicity against human NCI-ADR-RES cells; summary of the method: as §1
[8] = read-out: pLC50 (the source's name) (converted)

SMILES: COc1cc(/C=C/c2cc(O)c3ccn(C)c3c2)cc2c1O[C@]1(C)CC[C@@H](O)C(C)(C)[C@H]1C2
- GI50 (PC-3): 0.575 µM
- LC50 (PC-3): > 100 µM
- TGI (PC-3; read-out: pTGI (converted)): 67.6 µM
- GI50 (T47D): 5.62 µM
- CC50 (T47D; [8]): > 100 µM
- TGI (T47D; read-out: pTGI (converted)): 60.3 µM
- GI50 (HCT-116): 1.17 µM
- CC50 (HCT-116; [8]): > 100 µM
- TGI (HCT-116; read-out: pTGI (converted)): 47.9 µM
- GI50 (NCI-H322M): 12.9 µM
- CC50 (NCI-H322M; [8]): > 100 µM
- TGI (NCI-H322M; read-out: pTGI (converted)): > 100 µM
- GI50 (MCF7): 0.741 µM
- LC50 (MCF7): > 100 µM
- TGI (MCF7; read-out: pTGI (converted)): 42.7 µM
- GI50 (NCI-H460): 1.66 µM
- CC50 (NCI-H460; [8]): > 100 µM
- TGI (NCI-H460; read-out: pTGI (converted)): > 100 µM
- GI50 (MDA-MB-468): 1.02 µM
- LC50 (MDA-MB-468): > 100 µM
- TGI (MDA-MB-468; read-out: pTGI (converted)): 14.1 µM
- GI50 ([1]; OVCAR-5): 12.3 µM
- CC50 ([1]; OVCAR-5, read-out: pLC50 (the source's name) (converted)): > 100 µM
- TGI ([1]; OVCAR-5, read-out: pTGI (converted)): 77.6 µM
- GI50 (NCI-H23): 2.45 µM
- CC50 (NCI-H23; [8]): > 100 µM
- TGI (NCI-H23; read-out: pTGI (converted)): 30.2 µM
- GI50 (HOP-62): 0.407 µM
- CC50 (HOP-62; [8]): > 100 µM
- TGI (HOP-62; read-out: pTGI (converted)): 5.01 µM
- GI50 (SNB-75): 0.138 µM
- CC50 (SNB-75; [8]): 93.3 µM
- TGI (SNB-75; read-out: pTGI (converted)): 8.91 µM
- GI50 (A549): 4.9 µM
- CC50 (A549; [8]): > 100 µM
- TGI (A549; read-out: pTGI (converted)): 64.6 µM
- GI50 (SK-OV-3): 3.02 µM
- LC50 (SK-OV-3): > 100 µM
- TGI (SK-OV-3; read-out: pTGI (converted)): 72.4 µM
- GI50 (DU-145): 3.8 µM
- LC50 (50% lethal concentration) (DU-145): > 100 µM
- TGI (DU-145; read-out: pTGI (converted)): 91.2 µM
- GI50 (MDA-MB-231): 1.12 µM
- LC50 (MDA-MB-231): > 100 µM
- TGI (MDA-MB-231; read-out: pTGI (converted)): 28.2 µM
- GI50 (LOX IMVI): 0.977 µM
- CC50 (LOX IMVI; [8]): > 100 µM
- TGI (LOX IMVI; read-out: pTGI (converted)): 50.1 µM
- GI50 (COLO 205): 1.66 µM
- CC50 (COLO 205; [8]): 7.08 µM
- TGI (COLO 205; read-out: pTGI (converted)): 3.47 µM
- GI50 (IGROV-1): 2.82 µM
- CC50 (IGROV-1; [8]): > 100 µM
- TGI (IGROV-1; read-out: pTGI (converted)): 46.8 µM
- GI50 (M14): 0.525 µM
- CC50 (M14; [8]): > 100 µM
- TGI (M14; read-out: pTGI (converted)): 4.37 µM
- GI50 (K562): 0.794 µM
- CC50 (K562; [8]): > 100 µM
- TGI (K562; read-out: pTGI (converted)): > 100 µM
- GI50 (CCRF-CEM): 0.38 µM
- CC50 (CCRF-CEM; [8]): > 100 µM
- TGI (CCRF-CEM; read-out: pTGI (converted)): > 100 µM
- GI50 (SF-539): 0.105 µM
- TGI (SF-539; read-out: pTGI (converted)): 1.38 µM
- GI50 ([2]; OVCAR-8): 11.2 µM
- CC50 ([2]; OVCAR-8, read-out: pLC50 (the source's name) (converted)): > 100 µM
- TGI ([2]; OVCAR-8, read-out: pTGI (converted)): 77.6 µM
- GI50 ([3]; OVCAR-4): 4.27 µM
- CC50 ([3]; OVCAR-4, read-out: pLC50 (the source's name) (converted)): > 100 µM
- TGI ([3]; OVCAR-4, read-out: pTGI (converted)): > 100 µM
- GI50 ([4]; UACC-62): 0.316 µM
- CC50 ([4]; UACC-62, read-out: pLC50 (the source's name) (converted)): 77.6 µM
- TGI ([4]; UACC-62, read-out: pTGI (converted)): 2.09 µM
- GI50 (786-0): 0.186 µM
- LC50 (concentration killing 50% of cells) (786-0): > 100 µM
- GI50 (HL-60(TB)): 1.23 µM
- CC50 (HL-60(TB); [8]): > 100 µM
- TGI (HL-60(TB); read-out: pTGI (converted)): 58.9 µM
- GI50 (NCI-H226): 11.5 µM
- CC50 (NCI-H226; [8]): 64.6 µM
- TGI (NCI-H226; read-out: pTGI (converted)): 26.9 µM
- GI50 (SNB-19): 1.45 µM
- CC50 (SNB-19; [8]): > 100 µM
- TGI (SNB-19; read-out: pTGI (converted)): > 100 µM
- GI50 (MDA-MB-435): 1.45 µM
- CC50 (MDA-MB-435; [8]): > 100 µM
- TGI (MDA-MB-435; read-out: pTGI (converted)): 47.9 µM
- GI50 ([5]; UO-31): 0.437 µM
- LC50 ([5]; UO-31): > 100 µM
- TGI ([5]; UO-31, read-out: pTGI (converted)): 7.24 µM
- GI50 (SF-268): 2.04 µM
- CC50 (SF-268; [8]): > 100 µM
- TGI (SF-268; read-out: pTGI (converted)): 66.1 µM
- GI50 ([6]; HCT-15): 0.832 µM
- CC50 ([6]; HCT-15, read-out: pLC50 (the source's name) (converted)): > 100 µM
- TGI ([6]; HCT-15, read-out: pTGI (converted)): 4.37 µM
- GI50 (SK-MEL-5): 1.15 µM
- CC50 (SK-MEL-5; [8]): 5.25 µM
- TGI (SK-MEL-5; read-out: pTGI (converted)): 2.45 µM
- GI50 (MOLT-4): 0.447 µM
- CC50 (MOLT-4; [8]): > 100 µM
- TGI (MOLT-4; read-out: pTGI (converted)): 10.2 µM
- GI50 (BT-549): 1.55 µM
- CC50 (BT-549; [8]): > 100 µM
- TGI (BT-549; read-out: pTGI (converted)): 39.8 µM
- GI50 (HCC 2998): 4.57 µM
- CC50 (HCC 2998; [8]): > 100 µM
- TGI (HCC 2998; read-out: pTGI (converted)): 29.5 µM
- GI50 (KM12): 1.26 µM
- CC50 (KM12; [8]): 34.7 µM
- TGI (KM12; read-out: pTGI (converted)): 7.08 µM
- GI50 (ACHN): 0.776 µM
- LC50 (concentration killing 50% of cells) (ACHN): > 100 µM
- TGI (ACHN; read-out: pTGI (converted)): 55 µM
- GI50 (SK-MEL-2): 0.692 µM
- CC50 (SK-MEL-2; [8]): > 100 µM
- TGI (SK-MEL-2; read-out: pTGI (converted)): 12.9 µM
- GI50 (A498): 6.03 µM
- CC50 (A498; [8]): 89.1 µM
- TGI (A498; read-out: pTGI (converted)): 38.9 µM
- GI50 (CAKI-1): 2.29 µM
- LC50 (CAKI-1): > 100 µM
- TGI (CAKI-1; read-out: pTGI (converted)): 21.9 µM
- GI50 [7]: 9.55 µM
- CC50 [7, 8]: > 100 µM
- TGI ([7]; read-out: pTGI (converted)): 69.2 µM
